Laboratory results from ChEMBL document CHEMBL4813962, “Design, synthesis and biological evaluation of sulfamoylphenyl-quinazoline derivatives as potential EGFR/CAIX dual inhibitors” (Eur J Med Chem, 2021).
The source made the active and inactive calls. The rule behind the calls is not given here.

Key:
NCI-H1975 [1] = experiment: Induction of cell cycle arrest in human NCI-H1975 cells assessed as G1 phase at 2 uM incubated for 24 hrs by propidium iodide based flow cytometry analysis (reference value: 60.76 %); type: functional
NCI-H1975 [2] = experiment: Induction of apoptosis in human NCI-H1975 cells assessed as viable cells at 2 uM incubated for 24 hrs by annexin V-FITC and propidium iodide based flow cytometry analysis (reference value: 93.2 %); type: functional; conditions: read-out: Activity
NCI-H1975 [3] = experiment: Induction of apoptosis in human NCI-H1975 cells assessed as early apoptotic cells at 2 uM incubated for 24 hrs by annexin V-FITC and propidium iodide based flow cytometry analysis (reference value: 1.34 %); type: functional
NCI-H1975 [4] = experiment: Induction of apoptosis in human NCI-H1975 cells assessed as necrotic cells at 2 uM incubated for 24 hrs by annexin V-FITC and propidium iodide based flow cytometry analysis (reference value: 0.455 %); type: functional
NCI-H1975 [5] = experiment: Induction of cell cycle arrest in human NCI-H1975 cells assessed as S phase at 2 uM incubated for 24 hrs by propidium iodide based flow cytometry analysis (reference value: 24.50 %); type: functional
NCI-H1975 [6] = experiment: Induction of apoptosis in human NCI-H1975 cells assessed as late apoptotic cells at 2 uM incubated for 24 hrs by annexin V-FITC and propidium iodide based flow cytometry analysis (reference value: 4.98 %); type: functional
NCI-H1975 [7] = experiment: Induction of cell cycle arrest in human NCI-H1975 cells assessed as G2/M phase at 2 uM incubated for 24 hrs by propidium iodide based flow cytometry analysis (reference value: 14.74 %); type: functional
NCI-H1975 [8] = experiment: Induction of cell cycle arrest in human NCI-H1975 cells incubated for 24 hrs by propidium iodide based flow cytometry analysis; type: functional; conditions: dose 2-5 µM
[9] = biological target: Epidermal growth factor receptor (Homo sapiens, UniProt P00533, T790M)
[10] = biological target: T1, Epidermal growth factor receptor (Homo sapiens, UniProt P00533); experiment: Inhibition of EGFR in human NCI-H1975 cells assessed as reduction in AKT phosphorylation incubated for 24 hrs by Western blot analysis; type: cell-based; conditions: dose 2-5 µM
In short: (§1)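 H1975 cells exposed to 2 or 5 µM compound for 24 h under normoxia. Lysates made on ice, protein measured by BCA, equal amounts separated on 12% SDS-PAGE and moved to PVDF. Blots blocked in 5% milk/TBST, incubated overnight at 4 °C with antibodies to EGFR/p-EGFR, AKT/p-AKT and ERK/p-ERK, and developed by chemiluminescence.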

NCI-H1975 [11] = experiment: Induction of cell cycle arrest in human NCI-H1975 cells assessed as G1 phase at 5 uM incubated for 24 hrs by propidium iodide based flow cytometry analysis (reference value: 60.76 %); type: functional
NCI-H1975 [12] = experiment: Induction of apoptosis in human NCI-H1975 cells assessed as necrotic cells at 5 uM incubated for 24 hrs by annexin V-FITC and propidium iodide based flow cytometry analysis (reference value: 0.455 %); type: functional
A549 [13] = experiment: Cytotoxicity against human A549 cells assessed as reduction in cell viability incubated for 72 hrs under hypoxic condition by MTT assay; type: functional, cell-based; conditions: A549, 72 h
In short: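 A549 cells given compound for 72 h at 37 °C in hypoxia (1% O2, 94% N2, 5% CO2). Compounds taken up in DMSO and diluted in medium, final DMSO below 0.4%. MTT then added for 4 h, formazan dissolved in DMSO, absorbance read at 570/630 nm. IC50 from three parallel experiments.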

NCI-H1975 [14] = experiment: Induction of cell cycle arrest in human NCI-H1975 cells assessed as G2/M phase at 5 uM incubated for 24 hrs by propidium iodide based flow cytometry analysis (reference value: 14.74 %); type: functional
NCI-H1975 [15] = experiment: Antimigratory activity in human NCI-H1975 cells assessed as cell migration at 1 uM incubated for 24 hrs by wound healing assay (reference value: 51.2 %); type: functional
In short: (§2)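 H1975 monolayer scratched with pipette tip, washed twice with PBS, then kept in serum-free medium with test compound at 0.5 or 1.0 µM; untreated control got medium only. Wound photographed by inverted microscope after 24 h and wound area traced. Migration rate = (0 h wound area − […] wound area)/0 h wound area.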

L02 = experiment: cells; type: functional, cell-based; conditions: Homo sapiens, L02, 72 h
NCI-H1975 [16] = experiment: Cytotoxicity against human NCI-H1975 cells assessed as reduction in cell viability incubated for 72 hrs under hypoxic condition by MTT assay; type: functional, cell-based; conditions: NCI-H1975, 72 h
In short: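 H1975 cells grown in medium with 10% FBS and penicillin/streptomycin under hypoxia (1% O2, 94% N2, 5% CO2) at 37 °C. Compounds dissolved in DMSO and diluted in medium, final DMSO below 0.4%. Incubated 72 h at 37 °C, then MTT (5 mg/mL) for 4 h. Formazan dissolved in DMSO and OD read at 570/630 nm. IC50 from three parallel experiments.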

A549 [17] = experiment: cells; type: functional, cell-based; conditions: Homo sapiens, A549, 72 h
Carbonic anhydrase 9 [18] = biological target: T2, Carbonic anhydrase 9 (Homo sapiens, UniProt Q16790); experiment: Downregulation of carbonic anhydrase 9 in human NCI-H1975 cells assessed as reduction in HIF-1alpha incubated for 24 hrs in hypoxic condition by Western blot analysis; type: cell-based
In short: (§3)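 Lysates cleared at 20 000 g, protein quantified by BCA, equal amounts run on 12% SDS-PAGE and blotted to PVDF. Probed overnight at 4 °C for CAIX and HIF-1α, chemiluminescent detection.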

NCI-H1975 [19] = experiment: Antimigratory activity in human NCI-H1975 cells assessed as reduction in cell migration incubated for 24 hrs by wound healing assay; type: functional, cell-based; conditions: dose 0.5-1 µM; in short: as §2
[20] = biological target: T1, Epidermal growth factor receptor; experiment: Inhibition of EGFR in human NCI-H1975 cells assessed as reduction in EGFR phosphorylation incubated for 24 hrs by Western blot analysis; type: cell-based; conditions: dose 2-5 µM; in short: as §1
[21] = biological target: T1, Epidermal growth factor receptor
NCI-H1975 [22] = experiment: Induction of apoptosis in human NCI-H1975 cells incubated for 24 hrs by annexin V-FITC and propidium iodide based flow cytometry analysis; type: functional, cell-based; conditions: dose 2-5 µM
Carbonic anhydrase 2 = Carbonic anhydrase 2 (Homo sapiens, UniProt P00918); experiment: Inhibition of human carbonic anhydrase 2 using p-nitrophenyl acetate as substrate by UV-VIS spectrophotometric analysis
NCI-H1975 [23] = experiment: Induction of apoptosis in human NCI-H1975 cells assessed as viable cells at 5 uM incubated for 24 hrs by annexin V-FITC and propidium iodide based flow cytometry analysis (reference value: 93.2 %); type: functional; conditions: read-out: Activity
A-431 = experiment: cells; type: functional, cell-based; conditions: Homo sapiens, A-431, 72 h
NCI-H1975 [24] = experiment: Downregulation of carbonic anhydrase 9 in human NCI-H1975 cells incubated for 24 hrs in hypoxic condition by Western blot analysis; type: functional, cell-based; in short: as §3
NCI-H1975 [25] = experiment: Induction of cell cycle arrest in human NCI-H1975 cells assessed as S phase at 5 uM incubated for 24 hrs by propidium iodide based flow cytometry analysis (reference value: 24.50 %); type: functional
NCI-H1975 [26] = experiment: Induction of apoptosis in human NCI-H1975 cells assessed as early apoptotic cells at 5 uM incubated for 24 hrs by annexin V-FITC and propidium iodide based flow cytometry analysis (reference value: 1.34 %); type: functional
NCI-H1975 [27] = experiment: Induction of apoptosis in human NCI-H1975 cells assessed as late apoptotic cells at 5 uM incubated for 24 hrs by annexin V-FITC and propidium iodide based flow cytometry analysis (reference value: 4.98 %); type: functional
Carbonic anhydrase 9 [28] = biological target: T2, Carbonic anhydrase 9
[29] = biological target: T1, Epidermal growth factor receptor; experiment: Inhibition of EGFR in human NCI-H1975 cells assessed as reduction in ERK phosphorylation incubated for 24 hrs by Western blot analysis; type: cell-based; conditions: dose 2-5 µM; in short: as §1
NCI-H1975 [30] = experiment: Antiproliferative activity against human NCI-H1975 cells assessed as reduction in cell viability incubated for 72 hrs by MTT assay; type: functional, cell-based; conditions: NCI-H1975, 72 h
NCI-H1975 [31] = experiment: Downregulation of carbonic anhydrase in human NCI-H1975 cells at 2 uM incubated for 24 hrs in hypoxic condition by Western blot analysis; type: functional, cell-based
In short: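 H1975 cells treated 24 h under hypoxia (1% O2, 94% N2, 5% CO2, 37 °C), with untreated cells as negative control. Lysed on ice for 30 min, spun at 20 000 g (4 °C, 10 min), protein measured by BCA. Equal protein run on 12% SDS-PAGE and moved to PVDF. Blocked in 5% milk/TBST, anti-CAIX overnight at 4 °C, peroxidase secondary 2 h, chemiluminescent detection.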

T1 sequence (P00533 whole entry): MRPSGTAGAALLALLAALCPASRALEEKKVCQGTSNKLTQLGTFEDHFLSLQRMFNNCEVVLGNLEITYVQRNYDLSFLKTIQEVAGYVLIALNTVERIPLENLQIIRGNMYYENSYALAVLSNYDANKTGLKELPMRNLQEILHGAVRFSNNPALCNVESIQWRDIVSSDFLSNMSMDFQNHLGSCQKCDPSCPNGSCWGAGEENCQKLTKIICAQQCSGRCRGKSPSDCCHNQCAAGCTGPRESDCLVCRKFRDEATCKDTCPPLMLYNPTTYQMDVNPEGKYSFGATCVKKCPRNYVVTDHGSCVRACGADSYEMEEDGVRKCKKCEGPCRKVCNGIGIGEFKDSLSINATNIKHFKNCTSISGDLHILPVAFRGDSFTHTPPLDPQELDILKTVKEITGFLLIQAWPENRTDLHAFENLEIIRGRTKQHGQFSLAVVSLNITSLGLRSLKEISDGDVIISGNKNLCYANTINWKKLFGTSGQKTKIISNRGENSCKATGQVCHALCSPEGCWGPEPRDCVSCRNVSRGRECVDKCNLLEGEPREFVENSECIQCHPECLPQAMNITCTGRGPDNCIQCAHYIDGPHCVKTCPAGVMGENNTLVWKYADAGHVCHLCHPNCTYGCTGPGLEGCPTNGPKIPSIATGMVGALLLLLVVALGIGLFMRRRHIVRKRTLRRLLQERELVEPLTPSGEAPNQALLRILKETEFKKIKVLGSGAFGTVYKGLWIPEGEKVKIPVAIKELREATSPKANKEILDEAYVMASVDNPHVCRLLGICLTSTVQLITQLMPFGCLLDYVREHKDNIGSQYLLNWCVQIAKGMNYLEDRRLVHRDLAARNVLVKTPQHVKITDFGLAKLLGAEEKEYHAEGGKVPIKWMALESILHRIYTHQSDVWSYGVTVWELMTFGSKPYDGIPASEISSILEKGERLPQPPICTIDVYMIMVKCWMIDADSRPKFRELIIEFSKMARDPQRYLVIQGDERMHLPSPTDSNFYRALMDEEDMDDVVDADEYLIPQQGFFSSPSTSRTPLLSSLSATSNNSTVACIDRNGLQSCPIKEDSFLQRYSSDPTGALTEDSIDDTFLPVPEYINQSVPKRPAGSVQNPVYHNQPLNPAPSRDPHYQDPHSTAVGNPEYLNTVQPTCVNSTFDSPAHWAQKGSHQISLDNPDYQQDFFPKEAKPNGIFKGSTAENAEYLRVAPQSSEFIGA
Chain of Epidermal growth factor receptor (Homo sapiens, UniProt P00533, T790M) (P00533 25-1210 T790M limits assumed): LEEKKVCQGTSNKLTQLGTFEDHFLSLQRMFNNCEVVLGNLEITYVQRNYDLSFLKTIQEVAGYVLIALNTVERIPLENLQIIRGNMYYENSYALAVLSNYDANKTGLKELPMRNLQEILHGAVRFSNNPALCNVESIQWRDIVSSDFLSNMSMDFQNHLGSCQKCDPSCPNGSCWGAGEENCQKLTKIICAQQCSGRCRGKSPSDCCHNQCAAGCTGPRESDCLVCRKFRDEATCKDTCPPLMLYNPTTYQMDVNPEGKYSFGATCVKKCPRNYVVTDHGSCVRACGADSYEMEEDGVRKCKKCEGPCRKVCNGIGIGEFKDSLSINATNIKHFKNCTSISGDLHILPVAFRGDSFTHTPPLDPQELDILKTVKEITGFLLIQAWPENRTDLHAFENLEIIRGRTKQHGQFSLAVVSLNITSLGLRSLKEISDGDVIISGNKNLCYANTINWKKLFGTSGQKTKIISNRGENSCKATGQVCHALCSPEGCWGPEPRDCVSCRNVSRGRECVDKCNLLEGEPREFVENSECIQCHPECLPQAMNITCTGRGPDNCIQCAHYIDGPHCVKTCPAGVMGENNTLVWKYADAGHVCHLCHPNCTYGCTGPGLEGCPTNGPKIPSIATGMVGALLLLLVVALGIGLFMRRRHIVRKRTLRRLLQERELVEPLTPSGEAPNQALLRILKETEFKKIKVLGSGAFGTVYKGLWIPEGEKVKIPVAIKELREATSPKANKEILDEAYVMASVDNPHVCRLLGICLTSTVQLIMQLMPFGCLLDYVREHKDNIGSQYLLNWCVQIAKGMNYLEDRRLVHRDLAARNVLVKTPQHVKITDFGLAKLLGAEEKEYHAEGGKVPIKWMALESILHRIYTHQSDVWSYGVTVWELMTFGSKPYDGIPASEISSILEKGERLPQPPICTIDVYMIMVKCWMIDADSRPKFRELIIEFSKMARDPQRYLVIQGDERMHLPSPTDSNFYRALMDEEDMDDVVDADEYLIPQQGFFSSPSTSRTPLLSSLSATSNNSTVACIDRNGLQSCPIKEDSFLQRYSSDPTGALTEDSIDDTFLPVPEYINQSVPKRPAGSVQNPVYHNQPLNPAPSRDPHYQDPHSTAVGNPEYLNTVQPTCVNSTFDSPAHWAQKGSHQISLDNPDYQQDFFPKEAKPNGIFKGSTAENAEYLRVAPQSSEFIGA

## COc1cc2ncnc(Nc3ccc(F)c(Cl)c3)c2cc1OCCCN1CCOCC1 [GEFITINIB]
NCI-H1975 [1]
  Activity: 47.52%
NCI-H1975 [2]
  viability at 2 µM: 86.2%
NCI-H1975 [3]
  Activity: 7.78%
NCI-H1975 [4]
  Activity: 0.61%
NCI-H1975 [5]
  Activity: 18.76%
NCI-H1975 [6]
  Activity: 5.44%
NCI-H1975 [7]
  Activity: 33.72%

## COc1cc2ncnc(Nc3cccc(C(F)(F)F)c3)c2cc1OCCCCC(=O)Nc1ccc(S(N)(=O)=O)cc1
NCI-H1975 [8]
  Activity: Dose-Dependent Effect
[9]
  IC50: 9.2 nM
[10]
  inhibition: Dose-Dependent Effect
NCI-H1975 [11]
  Activity: 27.94%
NCI-H1975 [12]
  Activity: 3.4%
NCI-H1975 [1]
  Activity: 36.98%
A549 [13]
  IC50: 2210 nM
NCI-H1975 [14]
  Activity: 54.85%
NCI-H1975 [2]
  viability at 2 µM: 68.4%
NCI-H1975 [15]
  Activity: 17.9%
L02
  IC50: > 40000 nM
NCI-H1975 [3]
  Activity: 21.6%
NCI-H1975 [16]
  IC50: 1050 nM
NCI-H1975 [4]
  Activity: 2.19%
A549 [17]
  IC50: 6540 nM
NCI-H1975 [5]
  Activity: 15.58%
Carbonic anhydrase 9 [18]
  Activity: Dose-Dependent Effect
NCI-H1975 [19]
  Activity: Dose-Dependent Effect
[20]
  inhibition: Dose-Dependent Effect
[21]
  IC50: 27 nM
NCI-H1975 [22]
  Activity: Dose-Dependent Effect
Carbonic anhydrase 2
  IC50: 278 nM
NCI-H1975 [23]
  viability at 5 µM: 56%
NCI-H1975 [6]
  Activity: 7.8%
A-431
  IC50: 4040 nM
NCI-H1975 [24]
  Activity: Dose-Dependent Effect
NCI-H1975 [25]
  Activity: 17.21%
NCI-H1975 [26]
  Activity: 26.6%
NCI-H1975 [7]
  Activity: 47.44%
NCI-H1975 [27]
  Activity: 14.1%
Carbonic anhydrase 9 [28]
  IC50: 115 nM
[29]
  inhibition: Dose-Dependent Effect
NCI-H1975 [30]
  IC50: 1940 nM

## CC(=O)Nc1nnc(S(N)(=O)=O)s1
NCI-H1975 [31]
  Activity: Active

## C=CC(=O)Nc1cc(Nc2nccc(-c3cn(C)c4ccccc34)n2)c(OC)cc1N(C)CCN(C)C [OSIMERTINIB]
L02
  IC50: > 40000 nM
NCI-H1975 [16]
  IC50: […]
A-431
  IC50: […]
NCI-H1975 [30]
  IC50: […]
